pIC50: −log10 of the molar value. Active and inactive are the calls of the source. The calls are words filed in the database; no cut-off is given here.
test system: Trypanosoma cruzi; assay: Growth inhibition of trypomastigote form of Trypanosoma cruzi Y infected in human U2OS cells at 50 uM measured after 72 hrs by DRAQ5 DNA dye based confocal microscopic analysis relative to control; type: organism-based; conditions: Trypanosoma cruzi, Y, U2OS, read-out: GI

Row | Compound | inhibition at 50 µM [%]
1 | Nc1nc2ccc(SC(F)(F)F)cc2s1 | 37.4
2 | N#Cc1ccc(COc2ccc3nc(N)sc3c2)cc1 | 15.4
3 | Nc1nc2ccc(OCc3ccc(Cl)c(Cl)c3)cc2s1 | 7.24

test system: Leishmania infantum; assay: Growth inhibition of luciferase expressing Leishmania infantum axenic amastigotes infected in human THP1 cells at 10 uM measured after 72 hrs by steady-glo luminescence assay relative to control; type: organism-based; conditions: leishmania infantum, 72 h, 10 µM

Row | Compound | growth inhibition (GI)
4 | Nc1nc2ccc(SC(F)(F)F)cc2s1 | Non-Toxic
5 | N#Cc1ccc(COc2ccc3nc(N)sc3c2)cc1 | Non-Toxic
6 | Nc1nc2ccc(OCc3ccc(Cl)c(Cl)c3)cc2s1 | Non-Toxic

target: T1, Pteridine reductase 1 (Leishmania major, UniProt Q01782); assay: Inhibition of Leishmania major pteridine reductase 1 using di-hydrobiopterine as substrate in presence of NADPH; conditions: not given
T1 sequence (Q01782 whole entry): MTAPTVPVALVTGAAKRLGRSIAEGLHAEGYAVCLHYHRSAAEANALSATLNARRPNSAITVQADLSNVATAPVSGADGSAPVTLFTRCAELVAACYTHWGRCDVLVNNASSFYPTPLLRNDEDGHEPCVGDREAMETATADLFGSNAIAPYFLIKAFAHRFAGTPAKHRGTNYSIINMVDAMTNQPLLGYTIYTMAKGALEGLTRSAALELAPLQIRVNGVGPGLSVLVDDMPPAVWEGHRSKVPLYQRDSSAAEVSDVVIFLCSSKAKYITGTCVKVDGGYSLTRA
Method in brief: (§1)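 Photometric PTR1 assay with NADPH and dihydrobiopterin substrate. H₄B formation is coupled non-enzymatically to cytochrome c reduction, read as signal increase at 550 nm.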

Row | Compound | IC50
7 | Nc1nc2ccc(OCc3ccc(Cl)c(Cl)c3)cc2s1 | Not Active

same assay, conditions: read-out: IC50

Row | Compound | pIC50
8 | Nc1nc2ccc(SC(F)(F)F)cc2s1 | 5.72
9 | N#Cc1ccc(COc2ccc3nc(N)sc3c2)cc1 | 4.06

target: not listed separately; assay: Inhibition of N-terminal His-tagged Trypanosoma brucei pteridine reductase 1 using di-hydrobiopterine as substrate measured at 1 min interval for 50 mins in presence of NADPH; conditions: not given; method in brief: as §1

Row | Compound | pIC50
10 | Nc1nc2ccc(SC(F)(F)F)cc2s1 | 6.30
11 | N#Cc1ccc(COc2ccc3nc(N)sc3c2)cc1 | 6.17
12 | Nc1nc2ccc(OCc3ccc(Cl)c(Cl)c3)cc2s1 | 5.47

test system: Trypanosoma brucei; assay: Inhibition of N-terminal His-tagged Trypanosoma brucei pteridine reductase 1 at 50 uM using di-hydrobiopterine as substrate measured at 1 min interval for 50 mins in presence of NADPH relative to control; conditions: not given; method in brief: as §1

Row | Compound | inhibition [%]
13 | Nc1nc2ccc(SC(F)(F)F)cc2s1 | > 60
14 | N#Cc1ccc(COc2ccc3nc(N)sc3c2)cc1 | > 60
15 | Nc1nc2ccc(OCc3ccc(Cl)c(Cl)c3)cc2s1 | > 60

target: T2, Pteridine reductase 1 (Leishmania major) (UniProt Q01782); assay: Inhibition of Leishmania major pteridine reductase 1 at 50 uM using di-hydrobiopterine as substrate in presence of NADPH relative to control; conditions: not given; method in brief: as §1
T2 sequence (whole entry): T1 sequence (Q01782 whole entry)

Row | Compound | inhibition
16 | Nc1nc2ccc(SC(F)(F)F)cc2s1 | > 60%
17 | N#Cc1ccc(COc2ccc3nc(N)sc3c2)cc1 | > 60%
18 | Nc1nc2ccc(OCc3ccc(Cl)c(Cl)c3)cc2s1 | inactive

test system: Trypanosoma brucei; assay: Growth inhibition of Trypanosoma brucei bloodstream forms at 10 uM measured after 72 hrs by resazurin-based fluorescence assay relative to control; type: organism-based; conditions: Trypanosoma brucei, read-out: GI

Row | Compound | inhibition at 10 µM [%]
19 | Nc1nc2ccc(SC(F)(F)F)cc2s1 | 11
20 | N#Cc1ccc(COc2ccc3nc(N)sc3c2)cc1 | 21 to 27
21 | Nc1nc2ccc(OCc3ccc(Cl)c(Cl)c3)cc2s1 | 42 to 55

test system: Trypanosoma brucei; assay: Inhibition of PTR1 in Trypanosoma brucei bloodstream forms assessed as potentiation of methotrexate-induced parasitic cell growth inhibition at 10 uM measured after 72 hrs by resazurin-based fluorescence assay (reference value: 19 +/- 6%); conditions: not given
Method in brief: (§2)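 Bloodstream-form T. brucei resazurin assay: 72 h at 37 °C, 5% CO₂, then fluorescence at ex 540/em 620 nm. Benzothiazole was tested at 10 μM alone and with 4 μM methotrexate. The index is the combination's activity divided by the sum of the activities of 10 μM benzothiazole and 4 μM methotrexate given separately.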

Row | Compound | growth inhibition (GI) [%]
22 | Nc1nc2ccc(SC(F)(F)F)cc2s1 | 33
23 | N#Cc1ccc(COc2ccc3nc(N)sc3c2)cc1 | 80
24 | Nc1nc2ccc(OCc3ccc(Cl)c(Cl)c3)cc2s1 | 89

test system: Trypanosoma brucei; assay: Inhibition of PTR1 in Trypanosoma brucei bloodstream forms assessed as potentiation of methotrexate-induced parasitic cell growth inhibition by measuring potentiation index at 10 uM measured after 72 hrs by resazurin-based fluorescence assay relative to control (methotrexate); type: functional; conditions: not given; method in brief: as §2

Row | Compound | Ratio
25 | Nc1nc2ccc(SC(F)(F)F)cc2s1 | 1.1
26 | N#Cc1ccc(COc2ccc3nc(N)sc3c2)cc1 | 2
27 | Nc1nc2ccc(OCc3ccc(Cl)c(Cl)c3)cc2s1 | 1.2

target: Voltage-gated inwardly rectifying potassium channel KCNH2 (Homo sapiens, UniProt Q12809); assay: Displacement of Tracer Red from human ERG by fluorescence polarization assay; conditions: not given
Sequence (Q12809 whole entry): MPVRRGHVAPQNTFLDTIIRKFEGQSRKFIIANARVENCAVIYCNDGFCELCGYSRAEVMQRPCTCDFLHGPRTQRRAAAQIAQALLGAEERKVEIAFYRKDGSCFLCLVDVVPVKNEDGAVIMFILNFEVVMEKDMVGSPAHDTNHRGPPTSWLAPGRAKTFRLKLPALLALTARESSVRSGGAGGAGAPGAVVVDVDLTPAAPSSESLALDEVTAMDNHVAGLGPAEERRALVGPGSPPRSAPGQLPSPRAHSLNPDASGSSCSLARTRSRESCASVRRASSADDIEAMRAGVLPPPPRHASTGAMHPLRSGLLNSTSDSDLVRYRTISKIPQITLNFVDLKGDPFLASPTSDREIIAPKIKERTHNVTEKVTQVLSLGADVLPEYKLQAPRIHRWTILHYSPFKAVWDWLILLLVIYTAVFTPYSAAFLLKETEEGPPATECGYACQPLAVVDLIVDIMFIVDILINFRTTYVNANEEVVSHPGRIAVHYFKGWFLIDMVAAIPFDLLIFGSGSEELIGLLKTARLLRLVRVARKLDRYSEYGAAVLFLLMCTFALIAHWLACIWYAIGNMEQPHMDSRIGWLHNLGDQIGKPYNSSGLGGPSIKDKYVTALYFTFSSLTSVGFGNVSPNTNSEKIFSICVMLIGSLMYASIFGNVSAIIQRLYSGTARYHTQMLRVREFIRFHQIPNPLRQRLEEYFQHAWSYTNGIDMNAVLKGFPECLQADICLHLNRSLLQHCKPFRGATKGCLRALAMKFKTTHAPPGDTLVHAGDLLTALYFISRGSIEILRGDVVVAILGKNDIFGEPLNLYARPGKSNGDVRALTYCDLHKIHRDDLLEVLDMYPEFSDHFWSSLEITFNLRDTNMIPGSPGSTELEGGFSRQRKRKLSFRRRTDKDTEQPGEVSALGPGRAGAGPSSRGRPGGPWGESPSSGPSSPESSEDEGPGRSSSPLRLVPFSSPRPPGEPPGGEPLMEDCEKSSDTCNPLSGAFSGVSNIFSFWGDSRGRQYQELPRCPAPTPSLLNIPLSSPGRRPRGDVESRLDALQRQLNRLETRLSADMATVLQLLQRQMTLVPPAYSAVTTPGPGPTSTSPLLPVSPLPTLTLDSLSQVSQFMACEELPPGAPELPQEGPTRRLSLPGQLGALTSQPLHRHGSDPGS

Row | Compound | pIC50
28 | Nc1nc2ccc(SC(F)(F)F)cc2s1 | 4.60 to 5.00
29 | N#Cc1ccc(COc2ccc3nc(N)sc3c2)cc1 | < 4.60
30 | Nc1nc2ccc(OCc3ccc(Cl)c(Cl)c3)cc2s1 | < 4.60

target: T3, Cytochrome P450 1A2 (Homo sapiens, UniProt P05177); assay: Inhibition of human CYP1A2 expressed in baculovirus infected insect cells using beetle D-luciferin as substrate preincubated for 30 mins followed by NADPH addition and measured after 30 mins by CYP450-Glo assay; conditions: not given
T3 sequence (P05177 whole entry): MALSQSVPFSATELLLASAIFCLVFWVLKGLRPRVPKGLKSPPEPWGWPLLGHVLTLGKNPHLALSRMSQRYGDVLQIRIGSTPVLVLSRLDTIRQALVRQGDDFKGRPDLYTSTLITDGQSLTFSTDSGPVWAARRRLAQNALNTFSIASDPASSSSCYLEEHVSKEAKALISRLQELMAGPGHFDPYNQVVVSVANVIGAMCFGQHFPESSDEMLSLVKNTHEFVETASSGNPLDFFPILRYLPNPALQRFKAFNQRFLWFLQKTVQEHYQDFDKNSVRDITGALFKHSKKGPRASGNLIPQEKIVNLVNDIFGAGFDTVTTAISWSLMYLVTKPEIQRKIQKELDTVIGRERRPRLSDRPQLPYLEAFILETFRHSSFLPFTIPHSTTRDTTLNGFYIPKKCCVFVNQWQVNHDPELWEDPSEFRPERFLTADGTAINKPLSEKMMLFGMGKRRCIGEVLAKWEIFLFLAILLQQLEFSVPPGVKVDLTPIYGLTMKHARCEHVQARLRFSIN

Row | Compound | pIC50
31 | Nc1nc2ccc(SC(F)(F)F)cc2s1 | < 4.60
32 | N#Cc1ccc(COc2ccc3nc(N)sc3c2)cc1 | < 4.60
33 | Nc1nc2ccc(OCc3ccc(Cl)c(Cl)c3)cc2s1 | > 5.00

target: Cytochrome P450 2C9 (Homo sapiens, UniProt P11712); assay: Inhibition of human CYP2C9 expressed in baculovirus infected insect cells using beetle D-luciferin as substrate preincubated for 30 mins followed by NADPH addition and measured after 30 mins by CYP450-Glo assay; conditions: not given
Sequence (P11712 whole entry): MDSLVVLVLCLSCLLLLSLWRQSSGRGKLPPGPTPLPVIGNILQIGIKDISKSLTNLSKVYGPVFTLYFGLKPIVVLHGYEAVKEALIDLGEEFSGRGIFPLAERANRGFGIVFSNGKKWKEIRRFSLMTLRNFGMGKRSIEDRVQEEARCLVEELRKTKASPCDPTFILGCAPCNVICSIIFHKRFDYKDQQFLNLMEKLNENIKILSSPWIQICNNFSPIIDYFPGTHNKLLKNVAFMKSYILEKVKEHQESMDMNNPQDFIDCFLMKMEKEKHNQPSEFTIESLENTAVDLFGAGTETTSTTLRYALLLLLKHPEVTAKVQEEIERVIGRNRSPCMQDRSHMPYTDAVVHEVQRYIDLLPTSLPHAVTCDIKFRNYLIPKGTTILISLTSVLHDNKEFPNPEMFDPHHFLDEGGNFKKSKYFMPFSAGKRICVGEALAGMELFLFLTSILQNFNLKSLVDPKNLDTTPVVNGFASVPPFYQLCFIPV

Row | Compound | pIC50
34 | Nc1nc2ccc(SC(F)(F)F)cc2s1 | < 4.60
35 | N#Cc1ccc(COc2ccc3nc(N)sc3c2)cc1 | < 4.60
36 | Nc1nc2ccc(OCc3ccc(Cl)c(Cl)c3)cc2s1 | < 4.60

target: Cytochrome P450 2C19 (Homo sapiens, UniProt P33261); assay: Inhibition of human CYP2C19 expressed in baculovirus infected insect cells using beetle D-luciferin as substrate preincubated for 30 mins followed by NADPH addition and measured after 30 mins by CYP450-Glo assay; conditions: not given
Sequence (P33261 whole entry): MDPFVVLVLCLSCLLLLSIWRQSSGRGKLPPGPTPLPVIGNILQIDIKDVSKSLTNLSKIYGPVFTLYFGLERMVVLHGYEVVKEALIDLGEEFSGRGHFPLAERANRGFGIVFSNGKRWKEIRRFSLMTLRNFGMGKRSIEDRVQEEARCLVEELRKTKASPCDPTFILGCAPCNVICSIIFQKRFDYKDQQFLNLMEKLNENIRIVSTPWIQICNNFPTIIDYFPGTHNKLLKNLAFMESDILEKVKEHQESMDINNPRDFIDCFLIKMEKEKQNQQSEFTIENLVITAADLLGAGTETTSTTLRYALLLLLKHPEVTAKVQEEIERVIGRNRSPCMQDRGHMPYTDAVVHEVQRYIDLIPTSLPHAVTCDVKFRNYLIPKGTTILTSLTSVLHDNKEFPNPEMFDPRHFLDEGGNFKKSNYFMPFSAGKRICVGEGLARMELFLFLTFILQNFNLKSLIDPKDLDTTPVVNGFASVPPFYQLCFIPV

Row | Compound | pIC50
37 | Nc1nc2ccc(SC(F)(F)F)cc2s1 | < 4.60
38 | N#Cc1ccc(COc2ccc3nc(N)sc3c2)cc1 | > 5.00
39 | Nc1nc2ccc(OCc3ccc(Cl)c(Cl)c3)cc2s1 | > 5.00

target: Cytochrome P450 2D6 (Homo sapiens, UniProt P10635); assay: Inhibition of human CYP2D6 expressed in baculovirus infected insect cells using beetle D-luciferin as substrate preincubated for 30 mins followed by NADPH addition and measured after 30 mins by CYP450-Glo assay; conditions: not given
Sequence (P10635 whole entry): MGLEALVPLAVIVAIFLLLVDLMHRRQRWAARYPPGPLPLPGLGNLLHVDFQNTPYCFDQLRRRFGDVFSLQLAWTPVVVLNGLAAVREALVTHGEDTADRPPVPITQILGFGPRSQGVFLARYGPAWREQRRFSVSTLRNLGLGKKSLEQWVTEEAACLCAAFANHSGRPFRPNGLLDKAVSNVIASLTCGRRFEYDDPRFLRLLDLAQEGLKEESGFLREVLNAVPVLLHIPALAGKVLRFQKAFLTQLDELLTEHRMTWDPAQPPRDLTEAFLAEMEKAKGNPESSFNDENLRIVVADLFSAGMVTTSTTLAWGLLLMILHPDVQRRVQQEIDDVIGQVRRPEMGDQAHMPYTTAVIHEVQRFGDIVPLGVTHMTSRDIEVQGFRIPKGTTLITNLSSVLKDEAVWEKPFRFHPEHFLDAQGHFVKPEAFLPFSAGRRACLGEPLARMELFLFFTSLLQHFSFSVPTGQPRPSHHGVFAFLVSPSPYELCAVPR

Row | Compound | pIC50
40 | Nc1nc2ccc(SC(F)(F)F)cc2s1 | < 4.60
41 | N#Cc1ccc(COc2ccc3nc(N)sc3c2)cc1 | < 4.60
42 | Nc1nc2ccc(OCc3ccc(Cl)c(Cl)c3)cc2s1 | 4.60 to 5.00

target: Cytochrome P450 3A4 (Homo sapiens, UniProt P08684); assay: Inhibition of human CYP3A4 expressed in baculovirus infected insect cells using beetle D-luciferin as substrate preincubated for 30 mins followed by NADPH addition and measured after 30 mins by CYP450-Glo assay; conditions: not given
Sequence (P08684 whole entry): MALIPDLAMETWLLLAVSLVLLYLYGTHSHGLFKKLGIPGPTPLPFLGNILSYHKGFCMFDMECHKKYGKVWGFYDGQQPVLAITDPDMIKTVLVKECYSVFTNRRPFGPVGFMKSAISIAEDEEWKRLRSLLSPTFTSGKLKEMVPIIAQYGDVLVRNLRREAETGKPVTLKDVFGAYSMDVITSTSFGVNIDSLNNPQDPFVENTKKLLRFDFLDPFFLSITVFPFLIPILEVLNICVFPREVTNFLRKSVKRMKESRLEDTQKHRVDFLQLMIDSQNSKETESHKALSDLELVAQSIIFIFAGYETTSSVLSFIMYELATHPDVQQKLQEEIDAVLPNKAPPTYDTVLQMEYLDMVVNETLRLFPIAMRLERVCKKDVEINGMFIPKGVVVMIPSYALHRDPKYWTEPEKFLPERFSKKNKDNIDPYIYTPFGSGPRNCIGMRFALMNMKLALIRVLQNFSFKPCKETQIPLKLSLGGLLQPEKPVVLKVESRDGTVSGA

Row | Compound | pIC50
43 | Nc1nc2ccc(SC(F)(F)F)cc2s1 | < 4.60
44 | N#Cc1ccc(COc2ccc3nc(N)sc3c2)cc1 | 4.60 to 5.00
45 | Nc1nc2ccc(OCc3ccc(Cl)c(Cl)c3)cc2s1 | > 5.00

test system: not listed separately; assay: Cytotoxicity against human A549 cells after 48 hrs by Celltiter-glo assay; type: cell-based; conditions: not given

Row | Compound | GI50 at 48 h [µM]
46 | Nc1nc2ccc(SC(F)(F)F)cc2s1 | < 10
47 | N#Cc1ccc(COc2ccc3nc(N)sc3c2)cc1 | 10 to 25
48 | Nc1nc2ccc(OCc3ccc(Cl)c(Cl)c3)cc2s1 | > 25

test system: not listed separately; assay: Cytotoxicity against human THP1 cells after 72 hrs by MTT assay; type: cell-based, THP-1; conditions: read-out: NOAEL

Row | Compound | MNTC at 72 h [µM]
49 | Nc1nc2ccc(SC(F)(F)F)cc2s1 | 10 to 25
50 | N#Cc1ccc(COc2ccc3nc(N)sc3c2)cc1 | 10 to 25
51 | Nc1nc2ccc(OCc3ccc(Cl)c(Cl)c3)cc2s1 | > 25

test system: not listed separately; assay: Cytotoxicity against human U2OS cells assessed as reduction in cell number; type: cell-based; conditions: not given

Row | Compound | GI50 [µM]
52 | Nc1nc2ccc(SC(F)(F)F)cc2s1 | > 25
53 | N#Cc1ccc(COc2ccc3nc(N)sc3c2)cc1 | > 25
54 | Nc1nc2ccc(OCc3ccc(Cl)c(Cl)c3)cc2s1 | > 25

test system: not listed separately; assay: Mitochondrial toxicity in human 786-O cells measured after 6 hrs by MitoTracker Red chloromethyl-X-rosamine based assay; type: cell-based, 786-0; conditions: not given

Row | Compound | IC50 at 6 h [µM]
55 | Nc1nc2ccc(SC(F)(F)F)cc2s1 | > 25
56 | N#Cc1ccc(COc2ccc3nc(N)sc3c2)cc1 | > 25
57 | Nc1nc2ccc(OCc3ccc(Cl)c(Cl)c3)cc2s1 | > 25

test system: not listed separately; assay: Selectivity ratio of IC50 for Leishmania major pteridine reductase 1 to IC50 for N-terminal His-tagged Trypanosoma brucei pteridine reductase 1; conditions: not given

Row | Compound | Ratio IC50
58 | Nc1nc2ccc(SC(F)(F)F)cc2s1 | 2 to 100
59 | N#Cc1ccc(COc2ccc3nc(N)sc3c2)cc1 | 2 to 100
60 | Nc1nc2ccc(OCc3ccc(Cl)c(Cl)c3)cc2s1 | 2 to 100
